Measurements from ChEMBL document CHEMBL1153955, “Indolylarylsulfones bearing natural and unnatural amino acids. Discovery of potent inhibitors of HIV-1 non-nucleoside wild type and resistant mutant strains reverse transcriptase and coxsackie B4 virus” (J Med Chem, 2009).
pEC50, pIC50: −log10 of the molar value.

Assays:
[1] = target: Human immunodeficiency virus type 1 reverse transcriptase (Human immunodeficiency virus 1, UniProt Q72547, K103N); assay: Inhibition of HIV1 reverse transcriptase p66/p51 K103N mutant; conditions: for pIC50: read-out: IC50
Summary of the method: (§1)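 Substrate was 0.5 µg poly(rA)/oligo(dT) 10:1 (0.3 µM 3′-OH ends) with 10 µM [³H]dTTP, at 37 °C. Acid-precipitable radioactivity was counted on GF/C filters after TCA washes.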

[2] = Cytotoxicity against feline CRFK cells by MTS assay; format: cell-based, Felis catus; conditions: cat
[3] = target: Human immunodeficiency virus type 1 reverse transcriptase (Human immunodeficiency virus 1, UniProt Q72547, L100I); assay: Inhibition of HIV1 reverse transcriptase p66/p51 L100I mutant; conditions: for pIC50: read-out: IC50; summary of the method: as §1
[4] = test system: Influenza A virus H3N2; assay: Antiviral activity against influenza H3N2 virus in MDCK cells assessed as reduction of virus-induced cytopathicity by visual cytopathic effect scoring method; format: functional, organism-based
[5] = Cytotoxicity against MDCK cells by MTS assay; format: cell-based, Canis lupus familiaris; conditions: dog
[6] = test system: Coxsackievirus B4; assay: Antiviral activity against Coxsackievirus B4 in human HeLa cells assessed as protection against virus-induced cytopathicity; format: functional, organism-based; conditions: Enterovirus B
Summary of the method: (§2)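 Confluent cell monolayers inoculated with 100 CCID₅₀ virus. After 1-2 h adsorption, residual virus removed and cultures incubated with varying compound concentrations. Cytopathicity scored once it reached completion in untreated infected controls. EC₅₀ = dose reducing virus-induced cytopathogenicity by 50%.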

[7] = Cytotoxicity against MDCK cells assessed as drug level causing microscopically detectable alteration of normal cell morphology; format: cell-based, Canis lupus familiaris; conditions: dog
[8] = test system: L1210; assay: Antiproliferative activity against mouse L1210 cells after 2 days; format: cell-based; conditions: L1210, 48 h
Summary of the method: (§3)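 Cells seeded at 5 × 10⁴ to 7.5 × 10⁴ cells/200 µL with or without serial compound dilutions; incubated at 37 °C for 2 days (L1210) or 3 days (Molt4/C8, CEM). Cell numbers counted with a Coulter counter. CC₅₀ = concentration reducing proliferation by 50% versus untreated controls, read from plots of cell number (% of control) against concentration. Means of at least two independent experiments.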

[9] = test system: Human immunodeficiency virus 1; assay: Antiviral activity against HIV1 3B in human CEM cells assessed as protection against virus-induced cytopathicity after 4 days; format: functional, organism-based; conditions: Human immunodeficiency virus 1, 3B, CCRF-CEM, 96 h
Summary of the method: (§4)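 CEM cells (~3 × 10⁵ cells/mL) infected with ~100 CCID₅₀ per mL of HIV-1 (IIIB) or HIV-2 (ROD), then seeded into wells containing compound dilutions. After 4 days at 37 °C, syncytium (giant cell) formation was examined microscopically. EC₅₀ = concentration protecting CEM cells from HIV cytopathicity by 50%.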

[10] = test system: Vesicular stomatitis virus; assay: Antiviral activity against VSV in human HEL cells assessed as protection against virus-induced cytopathicity; format: functional, organism-based
[11] = test system: CCRF-CEM; assay: Antiproliferative activity against human CEM cells after 3 days; format: cell-based; conditions: 72 h; summary of the method: as §3
[12] = test system: Respiratory syncytial virus; assay: Antiviral activity against RSV Long in human HeLa cells assessed as protection against virus-induced cytopathicity; format: functional, organism-based; summary of the method: as §2
[13] = test system: Human alphaherpesvirus 2; assay: Antiviral activity against HSV2 G in human HEL cells assessed as protection against virus-induced cytopathicity; format: functional, organism-based; conditions: Human alphaherpesvirus 2, strain G; summary of the method: as §2
[14] = test system: Felid alphaherpesvirus 1; assay: Antiviral activity against Feline herpesvirus in feline […] cells assessed as inhibition of virus-induced cytopathicity; format: functional, organism-based
[15] = target: Human immunodeficiency virus type 1 reverse transcriptase (Human immunodeficiency virus 1, UniProt Q72547); assay: Inhibition of HIV1 reverse transcriptase p66/p51; conditions: for pIC50: read-out: IC50
[16] = target: Human immunodeficiency virus type 1 reverse transcriptase (Human immunodeficiency virus 1, UniProt Q72547, Y181I); assay: Inhibition of HIV1 reverse transcriptase p66/p51 Y181I mutant; conditions: for pIC50: read-out: IC50; summary of the method: as §1
[17] = test system: Sindbis virus; assay: Antiviral activity against Sindbis virus in african green monkey Vero cells assessed as protection against virus-induced cytopathicity; format: functional, organism-based; summary of the method: as §2
[18] = test system: Influenza A virus H3N2; assay: Antiviral activity against influenza H3N2 virus in MDCK cells assessed as reduction of virus-induced cytopathicity by MTS method; format: functional, organism-based
[19] = test system: Influenza A virus; assay: Antiviral activity against influenza H1N1 virus in MDCK cells assessed as reduction of virus-induced cytopathicity by visual cytopathic effect scoring method; format: functional, organism-based
[20] = Cytotoxicity against human HEL cells assessed as drug level causing microscopically detectable alteration of normal cell morphology after 3 days; format: cell-based
[21] = Cytotoxicity against african green monkey Vero cells assessed as drug level causing microscopically detectable alteration of normal cell morphology after 3 days; format: cell-based; conditions: chlorocebus sabaeus
Summary of the method: (§5)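 Serial compound dilutions added to confluent HeLa or Vero monolayers. MCC = minimum concentration causing microscopically detectable alteration of cell morphology after 3 days of incubation.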

[22] = Cytotoxicity against human HeLa cells assessed as drug level causing microscopically detectable alteration of normal cell morphology after 3 days; format: cell-based; summary of the method: as §5
[23] = test system: Human immunodeficiency virus 2; assay: Antiviral activity against HIV2 ROD in human CEM cells assessed as protection against virus-induced cytopathicity after 4 days; format: functional, organism-based; conditions: Human immunodeficiency virus 2, ROD, CCRF-CEM, 96 h; summary of the method: as §4
[24] = test system: Human alphaherpesvirus 1; assay: Antiviral activity against thymidine kinase deficient and acyclovir resistant HSV1 KOS in human HEL cells assessed as protection against virus-induced cytopathicity; format: functional, organism-based; conditions: Human alphaherpesvirus 1, KOS
[25] = test system: Punta Toro virus; assay: Antiviral activity against Punta Toro virus in african green monkey Vero cells assessed as protection against virus-induced cytopathicity; format: functional, organism-based; summary of the method: as §2
[26] = test system: Coxsackievirus B4; assay: Antiviral activity against Coxsackievirus B4 in african green monkey Vero cells assessed as protection against virus-induced cytopathicity; format: functional, organism-based; conditions: Enterovirus B; summary of the method: as §2
[27] = test system: Influenza B virus; assay: Antiviral activity against influenza B virus in MDCK cells assessed as reduction of virus-induced cytopathicity by MTS method; format: functional, organism-based
[28] = Antiproliferative activity against human Molt4/C8 cells after 3 days; format: cell-based; conditions: MOLT-4, 72 h; summary of the method: as §3
[29] = test system: Influenza B virus; assay: Antiviral activity against influenza B virus in MDCK cells assessed as reduction of virus-induced cytopathicity by visual cytopathic effect scoring method; format: functional, organism-based
[30] = test system: Feline coronavirus; assay: Antiviral activity against Feline coronavirus in feline […] cells assessed as inhibition of virus-induced cytopathicity; format: functional, organism-based; conditions: Alphacoronavirus 1
[31] = test system: Human respirovirus 3; assay: Antiviral activity against Parainfluenza virus type 3 in african green monkey Vero cells assessed as protection against virus-induced cytopathicity; format: functional, organism-based; conditions: Human respirovirus 3, Vero; summary of the method: as §2
[32] = test system: Vaccinia virus; assay: Antiviral activity against Vaccinia virus Lederle in human HEL cells assessed as protection against virus-induced cytopathicity; format: functional, organism-based; conditions: Orthopoxvirus vaccinia
[33] = test system: Human alphaherpesvirus 1; assay: Antiviral activity against HSV1 KOS in human HEL cells assessed as protection against virus-induced cytopathicity; format: functional, organism-based; conditions: Human alphaherpesvirus 1, KOS
[34] = test system: Influenza A virus; assay: Antiviral activity against influenza H1N1 virus in MDCK cells assessed as reduction of virus-induced cytopathicity by MTS method; format: functional, organism-based; conditions: Influenza A virus, H1N1, MDCK
[35] = test system: Vesicular stomatitis virus; assay: Antiviral activity against VSV in human HeLa cells assessed as protection against virus-induced cytopathicity; format: functional, organism-based
[36] = test system: Mammalian orthoreovirus 1; assay: Antiviral activity against Reovirus 1 in african green monkey Vero cells assessed as protection against virus-induced cytopathicity; format: functional, organism-based; conditions: Mammalian orthoreovirus 1, Vero; summary of the method: as §2

Compound | CC50 [2] | pEC50 [4] | CC50 [5] | pEC50 [6] | MCC [7] | pIC50 [8] | pEC50 [9] | pEC50 [10] | pIC50 [11] | pEC50 [12] | pEC50 [13] | pEC50 [14] | pEC50 [17] | pEC50 [18] | pEC50 [19] | MCC at 72 h [20] | MCC at 72 h [21] | MCC at 72 h [22] | pEC50 [23] | pEC50 [24] | further results
Cc1cc(C)cc(S(=O)(=O)c2c(C(=O)NC(C)C(N)=O)[nH]c3ccc(Br)cc23)c1 (centres undefined) | 9.2 µM | < 3.10 | 1.7 µM | 5.70 | 4 µM | 5.00 | 8.72 | < 5.40 | 5.00 | 5.40 | < 5.40 | < 5.40 | < 5.40 | < 3.10 | < 3.10 | 20 µM | 20 µM | 20 µM | < 5.00 | < 5.40 | pIC50 [1]: 6.29; pIC50 [3]: 7.39; pIC50 [15]: 7.80; pIC50 [16]: 5.74; pEC50 [25]: < 5.40; pEC50 [26]: < 5.40; pEC50 [27]: < 3.10; pIC50 [28]: 5.06; pEC50 [29]: < 3.10; pEC50 [30]: < 5.40; pEC50 [31]: < 5.40; pEC50 [32]: < 5.40; pEC50 [33]: < 5.40; pEC50 [34]: < 3.10; pEC50 [35]: < 5.40; pEC50 [36]: < 5.40
Cc1cc(C)cc(S(=O)(=O)c2c(C(=O)NC(C)CS(N)(=O)=O)[nH]c3ccc(Br)cc23)c1 (centres undefined) | 53 µM | < 3.10 | 1.9 µM | 5.52 | 4 µM | 4.96 | 8.64 | < 5.40 | 4.92 | ≤ 5.40 | < 5.40 | < 4.70 | < 4.70 | < 3.10 | < 3.10 | 20 µM | ≥ 20 µM | 20 µM | < 5.00 | < 5.40 | pIC50 [1]: 5.88; pIC50 [3]: 6.90; pIC50 [15]: 8.52; pIC50 [16]: 5.07; pEC50 [25]: < 4.70; pEC50 [26]: 4.80; pEC50 [27]: < 3.10; pIC50 [28]: 5.03; pEC50 [29]: < 3.10; pEC50 [30]: < 4.70; pEC50 [31]: < 4.70; pEC50 [32]: < 5.40; pEC50 [33]: < 5.40; pEC50 [34]: < 3.10; pEC50 [35]: < 5.40; pEC50 [36]: < 4.70
Cc1cc(C)cc(S(=O)(=O)c2c(C(=O)NCCS(N)(=O)=O)[nH]c3ccc(Cl)c(F)c23)c1 | 34.6 µM | < 5.40 | 7.4 µM | 5.15 | 20 µM | 4.38 | 8.64 | < 4.70 | 4.51 | 4.70 | < 4.70 | < 4.70 | < 4.70 | < 5.40 | < 5.40 | 100 µM | 100 µM | 100 µM | < 5.00 | < 4.70 | IC50 [1]: ND(Insoluble); IC50 [3]: ND(Insoluble); IC50 [15]: ND(Insoluble); IC50 [16]: ND(Insoluble); pEC50 [25]: < 4.70; pEC50 [26]: < 4.70; pEC50 [27]: < 5.40; pIC50 [28]: 4.44; pEC50 [29]: < 5.40; pEC50 [30]: < 4.70; pEC50 [31]: < 4.70; pEC50 [32]: < 4.70; pEC50 [33]: < 4.70; pEC50 [34]: < 5.40; pEC50 [35]: < 4.70; pEC50 [36]: < 4.70
Cc1cc(C)cc(S(=O)(=O)c2c(C(=O)NC(C)CS(N)(=O)=O)[nH]c3ccc(Cl)c(F)c23)c1 (centres undefined) | 15 µM | < 5.40 | 7.3 µM | < 5.40 | 20 µM | 4.74 | 8.41 | < 5.40 | 4.80 | < 5.40 | < 5.40 | < 5.40 | 4.70 | < 5.40 | < 5.40 | 20 µM | 100 µM | 20 µM | < 5.00 | < 5.40 | pIC50 [1]: 8.52; pIC50 [3]: 6.57; pIC50 [15]: 7.44; pIC50 [16]: < 4.40; pEC50 [25]: < 4.70; pEC50 [26]: 4.92; pEC50 [27]: < 5.40; pIC50 [28]: 4.92; pEC50 [29]: < 5.40; pEC50 [30]: < 5.40; pEC50 [31]: < 4.70; pEC50 [32]: < 5.40; pEC50 [33]: < 5.40; pEC50 [34]: < 5.40; pEC50 [35]: < 5.40; pEC50 [36]: < 4.70
